# Data reported in the EternaBench riboswitch data.
# Test system: MS2 coat protein
# Test: apparent Kd, MS2 coat protein; higher = weaker binding; RNA-MaP array; FMN 200 µM where present
# Method in brief: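 Green signal was scaled to red-channel RNA signal and control-cluster median Fmax, and the apparent Kd was taken as the median of filtered per-cluster binding-curve fits. The binding series used SNAP-549-labelled MS2 coat protein from 0.7 or 1.5 nM, doubling to 3 µM, on designs transcribed by stalled E. coli RNA polymerase on Illumina sequencing-chip clusters. Each series ran without and then with constant ligand in 100 mM Tris-HCl pH 7.5, 80 mM KCl, 4 mM MgCl2, BSA, DTT, yeast tRNA and Tween-20.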
# [1] = designed as: OFF switch for flavin mononucleotide, no ligand
# [2] = ligand present: flavin mononucleotide, designed as: OFF switch for flavin mononucleotide
# [3] = designed as: ON switch for flavin mononucleotide, no ligand
# [4] = ligand present: flavin mononucleotide, designed as: ON switch for flavin mononucleotide
Sequence,apparent Kd [1],apparent Kd [2],apparent Kd [3],apparent Kd [4]
GAGCGAAAGCUCAAUGUCGAUAGCAGAAGGGCAUGAAAACAUGAAAACACAUGAGGAUCACCCAUGUAGGAUAUGCUAUCGACU,10.6 nM,17.6 nM,–,–
UUGUUUGUAGUGAGGAUAUCGUUGAGGAAGAGGAUCGAGAAGGCACAUGAGGAUCACCCAUGUUAGAUGUGGUU,170 nM,198 nM,–,–
CCGGAAAUAGAGGAUAUCGUAUCGGAUACGAUACGAGAAGGCUAUACAUGAGGAUCACCCAUGUGUCCUACCGG,16.4 nM,40.5 nM,–,–
CUGAUGUGAGGAUAUCGGGCUACAGGCCUGCUGCUAGCAAACGAGAAGGCACAUGAGGAUCACCCAUGUGAUAG,15.9 nM,35.1 nM,–,–
CAGCGGGCAGGAUAUGCACCUUGAGACAAAUGUCUGUCCGGACAUGAGGAUCACCCAUGUAGAAGGGCCACGGA,55.4 nM,44.5 nM,–,–
GACUUGCAGCUAGGAUAUGGGCGAUCACAUGAGGAUCACCCAUGUCAACAUCAAAACAAGAUUAACCAGAAGGAGCCGCGGGCU,–,–,17.3 nM,63.9 nM
UCAUGUAUGUAGGAUAUCGAUGUCCUUGGACAUCGAGAAGGACGUACAUGAGGAUCACCCAUGUAACUUGCAUG,25.4 nM,16.8 nM,–,–
ACAAAUUAGUGAGGAUAUGCUAAAUUUAUAACAGCAGAAGGCACAAACCUCAAGACAUGAGGAUCACCCAUGUGGAAUAUAGAU,68 nM,139 nM,–,–
GGGUGACAUGAGGAUCACCCAUGUCAGGAUAUGGGCCCGGGUUUGAAAGGGCCCGGGCCCAGAAGGGACUGCCC,55.3 nM,127 nM,–,–
UUUAUGUAAGGAUAUGCGGGCGGGCGUGAAAAUGUUUGUUUGUAGAAGGUACAUGAGGAUCACCCAUGUAGUGG,145 nM,201 nM,–,–
GCACUUAAAAUUGAACCGUUUCGAACAUGAGGAUCACCCAUGUAGGAUAUGCUAAUAGUAUUGAAGCAGAAGGACAAUAAGUGC,6.17 nM,5.99 nM,–,–
GGAGGGCCUCGAGGAUAUCGCUGCGGUCGUCUGACAUGAGGAUCACCCAUGUGAGAAGGCGAGGCUACUGACUAUGCCCGUUAU,27.9 nM,275 nM,–,–
GUAGCUAUCGGAGGAUAUUCAUAGCCGAAAGGCACAUGAGGAUCACCCAUGUGGCGAAAGCCUUGGGAGAAGGCCGAUAGCUAC,–,–,270 nM,18.7 nM
CACCGCGACAACGCGGUGUCACAUGAGGAUCACCCAUGUUCACAGGAUAUGCGAUAGCCAACGAAGCAGAAGGGUGAUUACUUA,–,–,41.1 nM,111 nM
AGUUGGGUCACAGGAUAUGCGCCGGCAUGCGAAGCAGAAGGGUGACGAGGUUGGGAACAUGAGGAUCACCCAUGUAUCGCAUAA,–,–,319 nM,36.5 nM
AUGAGGUCAGGAUAUGCAUGGCGGGACUUGCGUCGUGGCGUGCAGAAGGGACAUGAGGAUCACCCAUGUGGAGG,177 nM,249 nM,–,–
AAAAAAAAAAGUCAGGAUAUGCAGGGCGGGACAUGAGGAUCACCCAUGUGGCGGAAAAAAAAAAAGCAGAAGGGACGAAUAAAAAA,–,–,53.2 nM,27.4 nM
CUUUUGUUAGGAUAUUAGUAGUAAAUAAAUAAAAUUACUACUGAGAAGGCACAUGAGGAUCACCCAUGUUCCUC,26 nM,31.4 nM,–,–
CGGUCGAAGUAAGGAUAUCGACUGGAUAACAGUCGAGAAGGUACAUGAGGAUCACCCAUGUAAUCCUAUAAUAAAUAACGACCG,12.1 nM,15.5 nM,–,–
CCUCGACAUGAGGAUCACCCAUGUAAGGAUAUUCUAGGACGUGUUUUUCGUAGCUUUAGAAGAAGGUGCAGGUU,49.5 nM,175 nM,–,–
CCAUCGAGUGUGAGGAUAUGCUGGUCCUUGGAUCAGCAGAAGGCACAUGAGGAUCACCCAUGUGAAUACGGUGG,29.9 nM,199 nM,–,–
AUUCACCGAGGAUAUACAUGAGGAUCACCCAUGUAAAAGAAACGGUGCCAUCGGUCGUGUAGAAGGUGGUGUUA,16.6 nM,16.1 nM,–,–
AUAAUGUGAGGAUAUCAGUCGUACAGCUUCGGCUGUACGACUGAGAAGGCACAUGAGGAUCACCCAUGUGGUCA,499 nM,84.2 nM,–,–
